Assay results collected from several papers.
Target: Mitogen-activated protein kinase kinase kinase 11 (MAP3K11, Homo sapiens, UniProt Q16584)

SMILES	effect on	mode	technique	concentration	quantity	value
C#Cc1cc(-c2cc(Nc3nc(N[C@@H](C)c4ccc(F)cn4)ncc3Cl)n[nH]2)ccc1C=O	enzyme activity	inhibitor	–	0.2 µM	inhibition	72.5%
C=CC(=O)N1CCC([C@@H]2CCNc3c(C(N)=O)c(-c4ccc(Oc5ccccc5)cc4)nn32)CC1	enzyme activity	inhibitor	–	1 µM	inhibition	0%
COc1ccc2[nH]c3c4[nH]c5ccc(OC)cc5c4c4c(c3c2c1)C(=O)NC4=O	binding	–	–	1 µM	remaining binding	5.6%
CCCCC(=O)Nc1ccc(-c2ccc3ncn(CCC)c(=O)c3c2)cn1	binding	–	competition with immobilised ligand	0.5 µM	remaining binding	82%
C=CC(=O)N1CCC[C@@H](n2nc(-c3ccc(Oc4ccccc4)cc3)c3c(N)ncnc32)C1	enzyme activity	inhibitor	–	1 µM	inhibition	0%
CC(C)S(=O)(=O)c1ccc2nccc(Nc3ccc4sc(C5CCCC5)nc4c3)c2c1	enzyme activity	inhibitor	–	1 µM	activity vs control	98%
C1=C/COCc2cc(ccc2OCCN2CCCC2)Nc2nccc(n2)-c2cccc(c2)COC/1	cell-free assay	–	–	0.1 µM	remaining signal	100%
CN1CCN(C(=O)c2ccc(NC(=O)Nc3ccc(N(C)c4ccnc(Nc5ccc(CS(C)(=O)=O)cc5)n4)cc3)cc2)CC1	binding	–	–	1 µM	remaining binding	91%
